Target: T1, Aldehyde dehydrogenase 1A1 (Rattus norvegicus) (UniProt P51647)
T1 sequence (whole entry): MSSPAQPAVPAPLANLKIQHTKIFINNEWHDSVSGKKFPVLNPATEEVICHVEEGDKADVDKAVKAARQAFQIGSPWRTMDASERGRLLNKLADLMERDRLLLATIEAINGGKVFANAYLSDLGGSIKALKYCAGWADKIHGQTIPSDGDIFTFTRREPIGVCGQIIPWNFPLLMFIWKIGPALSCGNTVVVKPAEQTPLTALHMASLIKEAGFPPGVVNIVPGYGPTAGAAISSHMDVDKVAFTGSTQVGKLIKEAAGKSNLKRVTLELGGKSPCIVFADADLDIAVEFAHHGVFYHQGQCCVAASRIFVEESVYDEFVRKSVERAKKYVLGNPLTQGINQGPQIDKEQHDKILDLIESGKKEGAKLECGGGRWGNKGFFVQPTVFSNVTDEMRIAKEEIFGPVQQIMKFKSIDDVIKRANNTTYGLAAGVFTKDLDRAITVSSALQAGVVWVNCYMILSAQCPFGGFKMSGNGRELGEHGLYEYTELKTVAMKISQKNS
Assay: Evaluated in vivo for inhibition of liver mitochondrial aldehyde dehydrogenase activity 2 hour after administering into rats, at a dose of 1.25 mmol/kg
Assay type: organism-based
Conditions: scale: nmol of acetaldehyde(AcH) oxide per minute per mg of protein
Procedure, shortened: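 Rats given 1.25 mmol/kg ip; controls given saline. Killed 2 h later. Intact liver mitochondria prepared at 0 °C and kept cold until assay. After 5-min preincubation at 38 °C, 200 nmol AcH added. Quenched after 5 min with HClO₄. Activity given as nmol AcH oxidized/min/mg protein (Lowry), mean ± SEM.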

SMILES	Activity
CN(Cc1ccccc1)C1CC1	3.48
c1ccc(CNC2CC2)cc1	2.68
